PLC-gamma1 inh – inhibitors of human phospholipase C gamma1. 370,000 tested, 0.84% active. inhibition, % at 12.2 µM. P19174. purified PLC-gamma1, fluorogenic substrate, fluorescence; in the data active means inhibition above about 9.5%
NRP1-CendR mod – modulators of CendR peptide binding to human neuropilin-1. FAM-RPARPAR peptide binding to NRP-1, fluorescence polarization. inhibition, % at 25 µM. 360,000 tested, 0.85% active;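 active means inhibition or corrected inhibition above about 18%, plus a signal ratio from 0.5 to 1.5, limit read from the data, passing the limit was not always enough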
DDE Tn6 FP inh – inhibitors of Tn6 peptide binding to human fibrin DD(E). Fibrin DD(E) TRITC-Tn6 fluorescence polarization displacement. inhibition, % at 8.3 µM. 370,000 tested, 0.21% active. AID 720509. P02675;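 active means inhibition above a per-campaign cutoff: mean of compounds within control limits plus 3 SD, cut at about 15% in these data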
PLCb3 inh – PLC-beta3 (human) inhibition, primary screen | Purified PLC-beta3, fluorogenic substrate, fluorescence | 370,000 tested, 0.18% active | inhibition, % at 12.2 µM | Q01970; in the data active means inhibition above about 11%
KLK7 zymogen act – proKLK7 (human) activation, primary screen; P49862; purified proKLK7, EDANS-DABCYL substrate fluorescence; 100% is mature enzyme control, 0% vehicle; activation, % at 7 µM; 370,000 tested, 0.9% active; AID 652039;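 active means activation above the mean of all tested compounds plus 3 SD, computed per campaign excluding outliers beyond control limits, cut at about 13% in these data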
Target sequence (P49862 whole entry, looked up): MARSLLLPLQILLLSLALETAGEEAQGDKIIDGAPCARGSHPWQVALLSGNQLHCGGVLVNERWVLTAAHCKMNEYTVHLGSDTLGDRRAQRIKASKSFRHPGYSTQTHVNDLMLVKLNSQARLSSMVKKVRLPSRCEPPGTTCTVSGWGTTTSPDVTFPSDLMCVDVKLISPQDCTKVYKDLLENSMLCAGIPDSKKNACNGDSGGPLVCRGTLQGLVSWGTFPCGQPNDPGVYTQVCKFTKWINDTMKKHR
Tn7 DDE FP – disrupts Tn7 cyclic peptide binding to fibrin D-Dimer-E complex. P02675. FP displacement of FITC-Tn7 peptide from fibrin DD(E); 0% = median of compound wells per plate. inhibition, % at 8.3 µM. AID 720508. 370,000 tested, 0.13% active;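 active means inhibition above the mean of compounds falling within the control limits plus 3 SD of them, cut at about 14% in these data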
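Assay system: human fibrin DD(E). Input: DD(E) 2 µM final. Medium: Tris buffer with calcium and detergent, pH 7.8. Compound dosing: single point at 8.3 µM. Timing: 10 min plus 3 h, room temperature. Technique: fluorescence polarization of the labelled Tn7 tracer. Read-out: percent inhibition. Replicates: singlicate testing.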
Of the large screens only hits and unclear results are named; the others gave an inactive call. Most compounds without a hit are left out; they make up all but 3% or so of the library.

O=C(NCCc1c[nH]c2ccccc12)OCc1cn(Cc2ccccc2Cl)nn1	none (no result: NRP1-CendR mod)
COc1ccccc1N1CCN(C2CCCN(C(=O)CN3CCCCC3=O)C2)CC1 (stereo unspecified)	NRP1-CendR mod 20
CCn1c(=O)cc(SCC(=O)N2CCCCC2)c2ccccc21	NRP1-CendR mod 22
O=C(Nc1ccc(Cl)c(C(F)(F)F)c1)[C@@H]1CC=C[C@@H]2CCN(C3CCCCC3)C(=O)[C@@H]21	none
COC(=O)C[C@H]1CC[C@@H]2[C@@H](COc3ccc(NC(=O)c4ccno4)cc3C(=O)N2C)O1	none (no result: NRP1-CendR mod)
CC(C)=CCC[C@@]1(C(=O)O)[C@H]2CC=C(CO)[C@@H]1CC/C(C)=C/CC/C(C)=C/C2	none (no result: NRP1-CendR mod)
COc1cc2c(cc1OC)CN(Cc1ccc(C)cc1)CC2	none
C=CCN(Cc1ccccc1)C(C#CC(=C)C)Cc1ccccc1 (stereo unspecified)	none (no result: NRP1-CendR mod)
c1ccc2c(c1)OCC(c1nnc3n1-c1ccccc1SC3)O2 (stereo unspecified)	NRP1-CendR mod 45
O=C(Nc1ccccc1N1CCOCC1)c1ccc(N2CCOCC2)c([N+](=O)[O-])c1	none
CCN(CC)c1ccc2cc(C#N)c(=O)oc2c1	NRP1-CendR mod 24.9
Nc1ccc2ncccc2c1N	none
CCC1(c2ccc(F)cc2)NC(=O)N(CC(=O)Nc2cccc(S(=O)(=O)N3CCCCC3)c2)C1=O (stereo unspecified)	NRP1-CendR mod 31
c1ccc(-c2ccc3c(c2)c2c4n3CCN=C4CCC2)cc1	none
CCOC(=O)[C@H]1[C@H]2COc3ccccc3[C@@H]2N2C(=O)c3cc(Cl)ccc3NC(=O)[C@@]12C	NRP1-CendR mod 23
CCCCn1c(SCC(=O)Nc2cc(C)on2)nnc1-c1cccnc1	NRP1-CendR mod 22
O=C(OCc1cn(Cc2ccccc2)nn1)N1CCCC1	none (no result: NRP1-CendR mod)
COC1=CC(=O)c2c(ccc3ncnc(N)c23)C1=O	PLC-gamma1 inh 12.9
Cc1[nH][nH]c(=O)c1C(c1c(C)[nH][nH]c1=O)c1cn(C)c2ccccc12	NRP1-CendR mod 20.5
CCNC(=O)C1(C)CCN(Cc2ccc(C(F)(F)F)cc2)C1 (stereo unspecified)	none
C[C@H](NC(=O)CCC1CCC(=O)N1)c1ccccc1 (stereo partly specified)	NRP1-CendR mod 19
Oc1ccc2ccccc2c1CN1CCOCC1	none
C[C@H]1[C@@H](C(=O)N2CCCC2)CC(=O)/C(=N/OCc2ccccc2)C[C@@H]1c1ccccc1	none (no result: NRP1-CendR mod)
Nc1c(C(=O)NCc2cccnc2)sc(=S)n1-c1ccccc1	none
COc1ccc(NC(=O)COc2ccc(CNCCCN3CCOCC3)cc2OC)cc1	PLC-gamma1 inh 10.2
O=C1CCC[C@H]2C[C@H](NCc3ccc(Cl)cc3)CC[C@]23CCCN13	none (no result: NRP1-CendR mod, KLK7 zymogen act)
CCCCCC(=O)NC1CCCCN(Cc2ccc(C)cc2)C1=O (stereo unspecified)	none (no result: NRP1-CendR mod)
CCn1ncc(Br)c1C(=O)N(C)C12CC3CC(CC(C3)C1)C2	NRP1-CendR mod 27
O=c1c2ccccc2nc(-c2ccccc2)n1O	DDE Tn6 FP inh 16
COc1ccc2c(-c3ccccc3)cc(SC(C)C(N)=O)nc2c1 (stereo unspecified)	NRP1-CendR mod 29
COc1cccc2c(=O)c3cccc(N)c3[nH]c12	NRP1-CendR mod 33
CCn1c(N)c(C(=O)NCc2cccnc2)sc1=S	NRP1-CendR mod 26
CCOC(=O)[C@]12CCCCC/C=C\1N(CCc1ccc(Cl)cc1)C(=O)[C@H]2CC(=O)NCCCOC	none (no result: NRP1-CendR mod)
CCC(=O)Nc1nc2nc(-c3ccccc3)cc(-c3ccccc3)n2n1	NRP1-CendR mod 21
C#CCN1CC(N(C)CCO)CS1(=O)=O (stereo unspecified)	none (no result: NRP1-CendR mod)
Cc1[nH][nH]c(=O)c1C(c1c(C)[nH][nH]c1=O)c1cn(Cc2cccc3ccccc23)c2ccccc12	none
N#Cc1c(N)nc2c(c1-c1ccc(Br)s1)CCCC2	none
CCN=C1S/C(=C/c2cc(C)n(-c3ccc(Cl)cc3F)c2C)C(=O)N1CC	none (no result: NRP1-CendR mod, KLK7 zymogen act)
CCN1C(=O)C(=Cc2cccc(OC)c2Oc2ccc([N+](=O)[O-])cc2[N+](=O)[O-])SC1=S	NRP1-CendR mod 25
Cc1noc(C)c1C(=O)Nc1ccc(F)cc1	NRP1-CendR mod 41
COc1ccccc1NC(=O)Nc1nc(C(N)CCc2ccccc2)cs1 (stereo unspecified)	PLC-gamma1 inh 11
CN1CCc2cccc3c2[C@@H]1Cc1ccc(O)c(O)c1-3	NRP1-CendR mod 26 (no result: PLC-gamma1 inh, DDE Tn6 FP inh, PLCb3 inh, KLK7 zymogen act, Tn7 DDE FP)
COc1ccc(N2CSC3=C(C#N)C(c4cccs4)CC(=O)N3C2)cc1 (stereo unspecified)	PLC-gamma1 inh 9.9
Cc1occc1C(=O)NC(C)CCc1ccccc1 (stereo unspecified)	NRP1-CendR mod 24
COC(=O)[C@]1(C#N)CC(=O)N(CC(C)C)[C@@H]1c1ccccc1	none (no result: NRP1-CendR mod)
CCCOC1CCCN(C(=O)c2ccc(OC3CCN(C(=O)CCOC)CC3)cc2)C1 (stereo unspecified)	none
COc1ccc(C(CNc2ccc(S(=O)(=O)N3CCN(C)CC3)cc2[N+](=O)[O-])N(C)C)cc1 (stereo unspecified)	none
C[C@H]1[C@@H](OC(=O)Nc2ccc(C#N)cc2)CC[C@@]23CCCN2C(=O)CCC[C@@H]13	none (no result: NRP1-CendR mod, KLK7 zymogen act)
COc1cc(CN2C[C@@H](CO)O[C@@H](n3cnc4c(N5CCN(c6ccccc6)CC5)ncnc43)C2)cc(OC)c1OC	NRP1-CendR mod 37
Cc1ccc(NC(=O)c2nc[nH]c2C(=O)N[C@H](C)c2ccccc2)cc1	none
COC(=O)[C@]12C[C@H](CC(=O)NCCCCc3ccccc3)C(=O)N(CCc3ccc(OC)c(OC)c3)C1=C[C@H](C(C)(C)C)O[C@@H]2C	none (no result: NRP1-CendR mod)
CS(=O)(=O)N1CCN(c2ccc([N+](=O)[O-])c(N3CCOCC3)c2)CC1	NRP1-CendR mod 28
O=C(Nc1ccc2c(c1)Cc1ccccc1-2)c1cccnc1	NRP1-CendR mod 20
